Screening results deposited in PubChem BioAssay by several laboratories.
Rows were chosen to be rich in hits. Some 11% of all compounds tested hit in one or more screens of this group.
M1 antagonist: M1 muscarinic receptor (rat) antagonism. P08482. CHO-M1 cells, Fluo-4 calcium, ACh EC80 antagonist mode; hits give low values. B-score at 10 µM. actives 3.4% (n = 64,000). AID 628;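 active = calcium fluorescence response, raw or row-and-column corrected B-score, differing from the plate sample mean either way at a set confidence level, mostly lower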
mHtt clearance: compounds clearing mutant huntingtin protein; actives 0.42% (n = 47,000); inhibition, % at 1.5 µM; HeLa Exon1htt(103Q)mCFP, aggregate imaging; zero = plate's median compound well; AID 853;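 active = inhibition of aggregate fluorescence above about 70%, also judged a hit by eye on the cell image, limit read from the data, passing the limit was not always enough; inconclusive = no rule stated for this call; inactive = not judged a hit on image review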;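 note: cells exposed to compound for three days before fixation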
M1 ag: agonists of M1 muscarinic receptor | CHO-M1 cells, Fluo-4 calcium fluorescence, agonist mode; hits give high values | actives 3% (n = 64,000) | AID 626 | B-score at 10 µM;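 active = fluorescence rise, raw or as B-score row- and column-corrected plate score, outside the 99.7% band of its plate's samples, either direction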
D1 mod: D1 dopamine receptor (human) allosteric modulation; B-score at 10 µM; HEK293 D1, CRE-luciferase, dopamine EC30 potentiation; actives deviate in either direction; P21728; actives 5.9% (n = 58,000);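 active = luminescence count or its row- and column-corrected plate score outside the 99.7% band of the plate's sample wells, on either side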
RORA act: RORA (human) activation; P35398; CHO-K1 Gal4-RORA LBD luciferase reporter, luminescence; percent increase over mock-subtracted basal signal; activation, % at 10 µM; actives 1.5% (n = 65,000); AID 560;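 active = activation above the mean of all tested compounds plus 3 SD, cut at about 49% in these data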;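 note: 0% = DMSO-treated RORA cells and 100% = added signal equal to DMSO minus mock-transfected cells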
SF-1 act: activates the human nuclear receptor SF-1; Q13285; CHO-K1 Gal4-SF-1 LBD luciferase reporter; % increase over DMSO SF-1-specific signal; activation, % at 10 µM; actives 1.9% (n = 65,000); AID 522;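 active = activation above the mean activation of all tested compounds plus 3 SD, cut at about 50% in these data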
Target sequence (Q13285 whole entry, looked up, the tested form may be a part): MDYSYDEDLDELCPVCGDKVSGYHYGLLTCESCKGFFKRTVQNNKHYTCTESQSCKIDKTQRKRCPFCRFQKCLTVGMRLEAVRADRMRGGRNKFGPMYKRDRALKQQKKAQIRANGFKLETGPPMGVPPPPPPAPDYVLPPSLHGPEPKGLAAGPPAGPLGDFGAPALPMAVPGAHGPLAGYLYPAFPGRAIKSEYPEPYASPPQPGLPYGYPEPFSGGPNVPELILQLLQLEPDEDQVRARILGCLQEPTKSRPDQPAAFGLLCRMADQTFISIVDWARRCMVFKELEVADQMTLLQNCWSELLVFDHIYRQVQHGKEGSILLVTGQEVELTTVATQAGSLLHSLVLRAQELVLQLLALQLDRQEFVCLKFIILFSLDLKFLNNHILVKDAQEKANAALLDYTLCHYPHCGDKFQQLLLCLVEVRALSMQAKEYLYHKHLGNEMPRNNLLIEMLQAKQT
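Assay system: CHO-K1 cells co-transfected with Gal4 DBD–human SF-1 LBD, 5xGal4 luciferase reporter; doses: 10 µM only; incubation: 20 h compound exposure at 37 °C after 1 h cell settling; signal: luciferase light emission; evaluation: percent activation versus DMSO; repeats: one test per compound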
M1 ag confirm: confirmation of rat M1 muscarinic receptor agonists | fluorescence change (max-min) at 10 µM | shares compounds with M1 ag | actives 19% (n = 1,700) | CHO-M1 cells, Fluo-4 calcium fluorescence, agonist mode; actives lie on both sides | AID 1488;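 active = fluorescence change differs from the solvent-only DMSO control mean at a set confidence level in both duplicate runs; inconclusive = differs from solvent-only control mean in just one of two runs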;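 note: an EC20 dose of acetylcholine follows compound addition during the same imaging run; raw fluorescence intensity difference in instrument units with no normalization to controls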
M4 agonist ctr: activates rat M4 receptor in counter-screen for M1 agonists; actives 9% (n = 1,700); CHO M4/Gqi5 cells, Fluo-4 calcium fluorescence, agonist mode; actives lie on both sides; shares compounds with M1 ag; fluorescence change (max-min) at 10 µM; AID 1741;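 active = fluorescence change differing from the plate's solvent-only control wells at 99.7% confidence in both duplicates, whether higher or lower; inconclusive = differs from solvent controls in only one of two duplicates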
Active calls of the source: *; ? = inconclusive; · = no result shown.

SMILES | M1 antagonist | mHtt clearance | M1 ag | D1 mod | RORA act | SF-1 act | M1 ag confirm | M4 agonist ctr
CCOC(=O)COn1c(=O)c(-c2cccs2)[n+]([O-])c2ccccc21 | -0.0764 | · | 88.4* | 0.0493 | -13.3 | 6.7 | 800* | ?
O=C(Nc1ccc(OC(F)F)c(Cl)c1)Nc1ccc2c(c1)OCO2 | 0.000665 | -75.3 | 1.66 | 0.0736 | -0.7 | 23.4 | · | ·
Cc1cc(=O)n2nc(N3CCCC3C(=O)NCCCN3CCCCC3)sc2n1 (centres undefined) | 0.545 | · | 0.0196 | 0.114 | 4.7 | -3.2 | · | ·
O=c1c2c3c(sc2nc2sc(CN4CCOCC4)cn12)CCCC3 | -0.288 | -21.5 | -3.31* | 0.204 | 3.1 | 24.9 | -17.7 | ?
CC(C)C(c1nnnn1Cc1ccccc1)N(Cc1ccco1)Cc1cccs1 (centres undefined) | -1.2 | · | 12.8* | 0.865 | -12.8 | -13.0 | -10.9 | -13.8
Cc1nn(-c2ccccc2)c2sc(C(=O)OCC(=O)N3CCCCC3)cc12 | 0.313 | · | -1.06 | 0.934 | 9.5 | 6.9 | · | ·
COc1ccc(C2CC(=O)N3CN(c4ccc(C)c(Cl)c4)CSC3=C2C#N)cc1OC (centres undefined) | 0.0928 | -11.5 | 10.2* | · | -10.1 | 1.5 | ? | -29
COc1ccc(Cn2c(CCC(=O)Nc3ccc(CC#N)cc3)nc3cccnc32)cc1 | 0.944 | -10.5 | 0.0259 | -0.0486 | -26.0 | -5.3 | · | ·
CC(C)C[C@H](NC(=O)Nc1ccc(S(N)(=O)=O)cc1)C(=O)O | · | -15.6 | · | -0.286 | -3.9 | -11.1 | · | ·
Cc1cc(C(=O)CSc2nnc(-c3ccco3)o2)c(C)n1-c1ccc2c(c1)OCCO2 | -0.29 | · | 12.1* | · | 19.8 | 7.2 | ? | -44.1
Cn1cc(S(=O)(=O)NCc2ccco2)c(=O)n(C)c1=O | 0.806 | · | -1.5 | -1.17 | 1.1 | 0.2 | · | ·
COc1ccc(NC(=O)NCc2ccccn2)cc1OC | -0.293 | 13.0 | -0.479 | 0.067 | -8.9 | 2.0 | · | ·
CCCOc1ccc2oc(=O)c3c(c2c1)CCCN3C(=O)CN1CCN(C(=O)c2ccco2)CC1 | -1.62 | · | -0.664 | -0.323 | 2.9 | -20.6 | · | ·
CCN=C1SC(CC(=O)Nc2ccc(N3CCOCC3)cc2)C(=O)N1CC (centres undefined) | -0.662 | -21.3 | 2.84* | 1.09 | -12.3 | -6.5 | ? | -52.1
O=C1N(CCCCN2C(=O)C3(OCCO3)c3ccccc32)c2ccccc2C12OCCO2 | 0.681 | 41.2 | 3.09* | 0.215 | 3.3 | 3.7 | -0.347 | -7.57
Cc1cc(C(=O)CN2C(=O)C3CC=CCC3C2=O)c(C)n1-c1ccccc1 (centres undefined) | -0.0649 | · | -0.775 | -3.63* | 6.9 | 25.1 | · | ·
CCC(Sc1nncn1C)C(=O)Nc1ccccc1OC (centres undefined) | -0.2 | 28.3 | 1.14 | -0.203 | 3.5 | -1.3 | · | ·
Cc1ccc(C)c(N2CCN(Cc3nnnn3C3CCCCC3)CC2)c1 | 0.00406 | 9.6 | 10.2* | -0.0164 | -1.9 | 10.1 | -6.38 | -23.7
O=C(NC(c1ccccc1)c1ccccc1)C1CCCN(S(=O)(=O)c2cnc[nH]2)C1 (centres undefined) | 0.832 | 11.2 | -0.391 | -0.3 | 0.6 | -4.0 | · | ·
COC(=O)c1ccc2c(c1)SC1=C(CCCC1=O)N2 | 0.632 | -7.6 | 11.3* | -0.91 | 5.5 | 20.0 | 55.4 | ?
CCOc1ccc(C(=O)Nc2ccc3c(c2)OCCO3)cc1OC | 0.0116 | -37.4 | 0.561 | -0.0562 | 33.7 | 56.5* | · | ·
COc1ccccc1S(=O)(=O)Cc1ccc(C(=O)N2CCN(c3ccc(C)cc3)C(C)C2)o1 (centres undefined) | -1.76 | · | 3.31 | -2.83* | 12.9 | 37.6 | · | ·
Nc1cccc(C(=O)O)c1 | 0.146 | · | -0.193 | -0.652 | 0.9 | -4.4 | · | ·
COC(=O)c1ccccc1NC(=O)C1CCCN(S(=O)(=O)c2ccc(F)cc2)C1 (centres undefined) | 2.07 | · | 5.51* | -0.0118 | 4.7 | -3.2 | 5.81 | -3.64
Cc1ccc(OCc2nnc(SCc3nc4ccccc4[nH]3)n2Cc2ccco2)cc1 | -2.15 | 21.7 | 5.52* | · | 20.6 | 15.4 | ? | -54.8
SMILES | M1 antagonist | mHtt clearance | M1 ag | D1 mod | RORA act | SF-1 act | M1 ag confirm | M4 agonist ctr
O=C(Cn1nnc(-c2ccccc2F)n1)Nc1ccc2c(c1)OCO2 | -0.0765 | 22.5 | 5.68* | -0.143 | 10.6 | 0.8 | ? | -62.3
CSc1nnc2c(n1)[nH]c1c(C)cccc12 | 0.289 | · | 0.253 | -0.326 | 31.1 | 18.1 | · | ·
CC(C)C1Oc2ccccc2N(CC(=O)N(Cc2ccncc2)Cc2ccco2)C1=O (centres undefined) | · | 3.8 | · | · | · | · | · | ·
Cc1nc(-c2c(-c3ccc(O)cc3O)noc2C(F)(F)F)cs1 | -0.178 | · | -0.189 | · | -31.5 | 7.8 | · | ·
CCOC(=O)CSc1nc(-c2ccncc2)ccc1C#N | 0.706 | · | 1.31 | 1.76 | 16.5 | 80.5* | · | ·
Oc1ccc(Nc2nc(N3CCCC3)c3ccccc3n2)cc1 | 0.0907 | -10.2 | 0.0846 | -2.54 | 10.0 | 19.8 | · | ·
Cc1ccc(NC(=O)CS(=O)CC(=O)N(c2ccc(C)cc2)C(C)C(=O)NC2CCCCC2)cc1 (centres undefined) | · | 36.6 | · | · | · | · | · | ·
COC(=O)Nc1nnc(CCc2ccccc2)s1 | 0.545 | · | 0.0306 | -0.725 | -5.9 | -2.1 | · | ·
CCOc1ccccc1NC(=O)c1ccccc1-c1nc(-c2ccccc2OC)no1 | -0.464 | -36.4 | 5.16 | -2.45 | 2.9 | 0.0 | · | ·
COc1ccc(Nc2nc(C)cc(C)c2C#N)cc1OC | 1.15 | · | -0.398 | 1.32 | -7.6 | -6.8 | · | ·
COc1ccc(CCNC2=NCC(C)S2)cc1 (centres undefined) | -1.61 | · | 30.7* | · | -15.7 | 10.1 | -4.95 | ?
CCC(C)c1ccc(O)c(NC(=O)c2ncn[nH]2)c1 (centres undefined) | 0.78 | -25.4 | 11.9* | 0.176 | -6.8 | -1.2 | -24* | -37.3
C=CCn1c(=O)c2c(nc3n2CC(C)CN3c2cccc(OC)c2)n(C)c1=O (centres undefined) | 0.256 | · | 1.94* | 1.23 | 29.5 | -18.4 | -12.7 | ?
c1ccc(-n2ncc3c(NCc4cccs4)ncnc32)cc1 | 0.922 | · | -1.36 | -2.74 | 30.5 | 51.1* | · | ·
c1ccc(-c2ccc(-c3nc(-c4ccccn4)no3)cc2)cc1 | 1.12 | · | 0.888 | -9.56* | · | · | · | ·
CCOC(=O)/C(=C\Nc1ccc(OC(F)(F)F)cc1)Sc1ncc(C(F)(F)F)cc1Cl | · | 2.4 | · | · | · | · | · | ·
CN1C(=S)SC(/[N+]([O-])=C/c2cccnc2)C1(C)C (centres undefined) | -0.499 | · | 0.0266 | -6.01* | -11.5 | -4.4 | · | ·
